The values below come from ChEMBL document CHEMBL3425464, “HM30181 Derivatives as Novel Potent and Selective Inhibitors of the Breast Cancer Resistance Protein (BCRP/ABCG2)” (J Med Chem, 2015).

The structures appear in SMILES notation.

Data set [1] addresses T1, Broad substrate specificity ATP-binding cassette transporter ABCG2 (Homo sapiens, UniProt Q9UNQ0).
T1 sequence (Q9UNQ0 whole entry): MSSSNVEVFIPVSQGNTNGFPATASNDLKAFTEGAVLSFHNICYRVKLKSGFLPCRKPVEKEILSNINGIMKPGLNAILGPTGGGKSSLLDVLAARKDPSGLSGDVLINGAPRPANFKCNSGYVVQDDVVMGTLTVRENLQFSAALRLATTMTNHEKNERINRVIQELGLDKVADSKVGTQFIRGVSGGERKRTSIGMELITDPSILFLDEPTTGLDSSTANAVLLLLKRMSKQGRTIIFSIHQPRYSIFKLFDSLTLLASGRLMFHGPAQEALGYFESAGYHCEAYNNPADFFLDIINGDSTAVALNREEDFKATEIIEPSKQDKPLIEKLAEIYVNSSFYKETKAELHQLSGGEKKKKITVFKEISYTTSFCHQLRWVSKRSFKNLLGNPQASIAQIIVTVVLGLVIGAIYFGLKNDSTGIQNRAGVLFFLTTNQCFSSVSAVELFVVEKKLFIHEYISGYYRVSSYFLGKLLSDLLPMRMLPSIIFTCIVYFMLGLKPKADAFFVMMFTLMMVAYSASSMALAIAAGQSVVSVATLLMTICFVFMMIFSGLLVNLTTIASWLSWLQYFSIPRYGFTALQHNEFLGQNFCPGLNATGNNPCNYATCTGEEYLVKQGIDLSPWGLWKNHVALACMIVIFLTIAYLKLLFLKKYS
The data set is described as follows: Inhibition of GFP-tagged human BCRP expressed in MDCK2 cells pre-incubated for 30 mins followed by Hoechst 33342 addition and further incubated for 120 mins by Hoechst 33342 accumulation assay. In kind it is cell-based, MDCK-II. In outline: (§1)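 MDCK II cells stably carrying human BCRP cDNA C-terminally fused to GFP are washed in KHB, pH 7.4. About 30,000 cells/well are preincubated 30 min at 37 °C with compound up to 10 μM (DMSO ≤0.1%, methanol ≤5% for poorly soluble compounds). Hoechst 33342 is added from a 10 μM solution, and fluorescence (ex 355/em 460) is read every 60 s for 120 min. The steady-state mean (100–109 min) is fitted to a four-parameter logistic curve.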

The nature of data set [2]: Solubility in DMSO. In kind it is physicochemical.
The target of data set [3] is Multidrug resistance-associated protein 1 (Homo sapiens, UniProt P33527). The data set is described as follows: Inhibition of MRP1 in human H69AR cells at 10 uM pre-incubated for 30 mins followed by calcein AM addition and further incubated for 60 mins by calcein AM assay. Conditions: 1 h; call rule not given here.
Another data set addresses T2, BCRP (ABCG2) (Homo sapiens, UniProt Q9UNQ0).
T2 sequence (Q9UNQ0 whole entry): T1 sequence (Q9UNQ0 whole entry)
The data set is described as follows: Inhibition of GFP-tagged human BCRP expressed in MDCK2 cells pre-incubated for 30 mins followed by Hoechst 33342 addition and further incubated for 120 mins by Hoechst 33342 accumulation assay relative to XR9577. In kind it is cell-based, MDCK-II. The note with it: MDCK2 cells expressing GFP-tagged human BCRP, probe Hoechst 33342, read-out: Imax.

The target of a further data set is ABCB1 (P-gp) (Homo sapiens, UniProt P08183). The experiment in a line: Inhibition of ABCB1 in human A2780adr cells at 10 uM pre-incubated for 30 mins followed by calcein AM addition and further incubated for 60 mins by calcein AM assay. In kind it is cell-based, A2780 ADR. Conditions: probe calcein AM.
Data set [4] in a line: Solubility in water. The note with it: buffer. In kind it is physicochemical.
Data set [5] deals with ATP-dependent translocase ABCB1 (Homo sapiens, UniProt P08183). The experiment in a line: Inhibition of ABCB1 in human A2780adr cells pre-incubated for 30 mins followed by calcein AM addition and further incubated for 60 mins by calcein AM assay. In kind it is cell-based, A2780 ADR.
The target in data set [6] is T1, Broad substrate specificity ATP-binding cassette transporter ABCG2. The experiment in a line: Inhibition of GFP-tagged human BCRP expressed in MDCK2 cells up to 10 uM pre-incubated for 30 mins followed by Hoechst 33342 addition and further incubated for 120 mins by Hoechst 33342 accumulation assay. In kind it is cell-based. The note with it: mdck-ii, 2 h. In outline:
as §1

Sequence of ATP-dependent translocase ABCB1 (P08183 whole entry): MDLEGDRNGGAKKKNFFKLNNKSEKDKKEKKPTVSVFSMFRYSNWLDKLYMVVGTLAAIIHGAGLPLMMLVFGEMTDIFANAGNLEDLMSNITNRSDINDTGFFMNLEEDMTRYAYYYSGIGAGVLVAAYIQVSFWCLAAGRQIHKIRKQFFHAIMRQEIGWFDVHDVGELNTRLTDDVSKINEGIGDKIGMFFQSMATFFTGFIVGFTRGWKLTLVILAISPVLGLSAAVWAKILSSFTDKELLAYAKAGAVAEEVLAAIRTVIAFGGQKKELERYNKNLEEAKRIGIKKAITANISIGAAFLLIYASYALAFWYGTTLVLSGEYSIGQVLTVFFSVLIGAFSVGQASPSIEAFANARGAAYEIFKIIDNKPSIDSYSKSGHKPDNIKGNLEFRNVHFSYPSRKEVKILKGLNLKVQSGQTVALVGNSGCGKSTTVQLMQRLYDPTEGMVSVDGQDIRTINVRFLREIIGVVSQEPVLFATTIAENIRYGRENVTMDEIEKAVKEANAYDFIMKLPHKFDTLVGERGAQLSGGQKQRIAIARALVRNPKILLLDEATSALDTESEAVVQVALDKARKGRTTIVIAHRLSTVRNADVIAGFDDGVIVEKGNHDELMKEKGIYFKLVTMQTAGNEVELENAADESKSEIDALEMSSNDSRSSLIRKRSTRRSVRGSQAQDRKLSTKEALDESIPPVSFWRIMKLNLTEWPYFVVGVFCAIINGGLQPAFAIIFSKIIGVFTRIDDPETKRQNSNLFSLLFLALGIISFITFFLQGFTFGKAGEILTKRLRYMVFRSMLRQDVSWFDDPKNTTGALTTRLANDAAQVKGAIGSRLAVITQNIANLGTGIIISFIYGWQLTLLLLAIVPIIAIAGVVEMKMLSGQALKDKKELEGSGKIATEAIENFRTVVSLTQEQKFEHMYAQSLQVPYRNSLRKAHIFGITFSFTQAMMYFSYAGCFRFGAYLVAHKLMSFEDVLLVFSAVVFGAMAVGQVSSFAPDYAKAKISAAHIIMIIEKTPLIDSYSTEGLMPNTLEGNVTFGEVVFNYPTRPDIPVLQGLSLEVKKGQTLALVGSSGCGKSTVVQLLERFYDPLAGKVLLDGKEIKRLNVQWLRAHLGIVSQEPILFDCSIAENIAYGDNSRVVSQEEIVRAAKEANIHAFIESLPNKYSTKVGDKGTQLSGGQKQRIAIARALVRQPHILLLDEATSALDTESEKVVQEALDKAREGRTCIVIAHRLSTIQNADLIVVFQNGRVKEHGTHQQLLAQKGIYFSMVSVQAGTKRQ
Sequence of ABCB1 (P-gp) (P08183 whole entry): as above
Sequence of Multidrug resistance-associated protein 1 (P33527 whole entry): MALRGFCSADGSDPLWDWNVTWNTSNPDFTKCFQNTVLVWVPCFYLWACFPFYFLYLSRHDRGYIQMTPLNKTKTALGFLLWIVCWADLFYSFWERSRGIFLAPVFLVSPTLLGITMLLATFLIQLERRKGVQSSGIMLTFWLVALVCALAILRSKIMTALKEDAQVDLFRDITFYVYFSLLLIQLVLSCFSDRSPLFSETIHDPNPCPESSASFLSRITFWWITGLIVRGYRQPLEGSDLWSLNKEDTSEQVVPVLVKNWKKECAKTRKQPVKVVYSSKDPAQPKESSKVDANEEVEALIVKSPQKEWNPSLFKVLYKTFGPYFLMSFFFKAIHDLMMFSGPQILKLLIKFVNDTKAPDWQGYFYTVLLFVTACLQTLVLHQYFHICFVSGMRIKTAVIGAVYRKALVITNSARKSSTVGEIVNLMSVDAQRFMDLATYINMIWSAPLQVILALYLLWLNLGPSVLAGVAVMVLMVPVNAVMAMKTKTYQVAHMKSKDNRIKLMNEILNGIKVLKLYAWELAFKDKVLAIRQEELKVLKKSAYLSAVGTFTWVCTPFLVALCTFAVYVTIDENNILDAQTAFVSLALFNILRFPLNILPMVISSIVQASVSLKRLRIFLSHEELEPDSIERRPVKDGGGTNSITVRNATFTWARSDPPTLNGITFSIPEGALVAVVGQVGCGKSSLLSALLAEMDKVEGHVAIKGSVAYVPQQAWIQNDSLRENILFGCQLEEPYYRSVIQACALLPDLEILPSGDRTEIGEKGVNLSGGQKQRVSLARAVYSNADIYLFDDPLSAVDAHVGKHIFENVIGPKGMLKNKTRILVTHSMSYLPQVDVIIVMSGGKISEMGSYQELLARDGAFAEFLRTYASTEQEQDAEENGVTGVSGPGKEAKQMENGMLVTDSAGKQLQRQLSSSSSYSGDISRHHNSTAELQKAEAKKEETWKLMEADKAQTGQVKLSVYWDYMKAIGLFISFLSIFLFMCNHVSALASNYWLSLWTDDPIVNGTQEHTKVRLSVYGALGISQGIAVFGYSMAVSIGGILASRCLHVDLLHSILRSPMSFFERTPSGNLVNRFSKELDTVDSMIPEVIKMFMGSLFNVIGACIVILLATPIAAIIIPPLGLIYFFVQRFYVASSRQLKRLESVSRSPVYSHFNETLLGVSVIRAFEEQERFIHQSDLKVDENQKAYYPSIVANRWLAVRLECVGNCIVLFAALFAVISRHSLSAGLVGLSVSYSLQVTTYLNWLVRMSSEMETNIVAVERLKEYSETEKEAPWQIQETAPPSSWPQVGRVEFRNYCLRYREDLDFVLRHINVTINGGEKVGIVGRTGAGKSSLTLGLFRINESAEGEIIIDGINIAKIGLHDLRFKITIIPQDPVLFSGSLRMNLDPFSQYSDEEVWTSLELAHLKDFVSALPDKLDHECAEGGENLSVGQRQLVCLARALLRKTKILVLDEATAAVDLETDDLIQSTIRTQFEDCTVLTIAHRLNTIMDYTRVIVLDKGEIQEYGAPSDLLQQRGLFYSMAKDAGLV

For the compound `O=C(Nc1ccccc1C(=O)Nc1ccc(CCN2CCc3ccccc3C2)cc1)c1cnc2ccccc2c1`, the IC50 (in general, the concentration that inhibits the measured activity by half) in data set [1] turned out to be 721 nM.

For `COc1cccc(-n2nnc(-c3ccccc3NC(=O)c3ccc([N+](=O)[O-])cc3)n2)c1`, the solubility (usually the concentration that dissolves in the medium under given conditions) in data set [2] was greater than 10 mM; in data set [4], “Insoluble”. In data set [3], the “inhibition (INH)” value was “Not Active”. Further, at BCRP (ABCG2), the Emax at 2 h was found to be 58%. For the same compound, the inhibition (commonly the relative decrease from the control value, in per cent) at 1 h, 10 µM at ABCB1 (P-gp) was less than 25%. The IC50 in data set [1] was 78.9 nM.

Regarding `COc1cccc(-n2nnc(-c3ccccc3NC(=O)c3ccc(C(F)(F)F)cc3)n2)c1`, the solubility in data set [2] is greater than 10 mM; in data set [4] it was “Insoluble”. In data set [3], the “inhibition (INH)” value is reported as “Not Active”. Besides, the Emax at 2 h on BCRP (ABCG2) stood at 100%. For the same compound, the inhibition at 1 h, 10 µM at ABCB1 (P-gp) is less than 25%. Moreover, the IC50 in data set [1] came to 11200 nM.

With `CCOc1ccc(-n2nnc(-c3ccccc3NC(=O)c3ccc(OC)c(OC)c3)n2)cc1`, the figures for the solubility in data set [2] and in data set [4] were greater than 10 mM and “Insoluble”, respectively. Besides, the “inhibition (INH)” value in data set [3] is “Not Active”. Besides, the Emax at 2 h at BCRP (ABCG2) was determined as 106%. Besides, at ABCB1 (P-gp), the inhibition at 1 h, 10 µM is no less than 25%. The IC50 in data set [1] was 201 nM; in data set [5], 32800 nM.

Turning to `Cc1ccc(-n2nnc(-c3ccccc3NC(=O)c3ccc([N+](=O)[O-])cc3)n2)cc1`, the solubility in data set [2] was greater than 10 mM; in data set [4] it was “Insoluble”. The “inhibition (INH)” value in data set [3] is reported as “Not Active”. The Emax at 2 h at BCRP (ABCG2) worked out at 71%. In addition, the inhibition at 1 h, 10 µM on ABCB1 (P-gp) was less than 25%. Further, the IC50 in data set [1] stood at 100 nM.

On to `COc1ccc(-n2nnc(-c3ccccc3NC(=O)c3ccc([N+](=O)[O-])cc3)n2)cc1`, for which the solubility is greater than 10 mM in data set [2] and “Insoluble” in data set [4]. For the same compound, in data set [3], the “inhibition (INH)” value was “Not Active”. Moreover, the Emax at 2 h at BCRP (ABCG2) was determined as 61%. For the same compound, at ABCB1 (P-gp), the inhibition at 1 h, 10 µM was less than 25%. Moreover, in data set [1], the concentration for half-maximal inhibition (IC50) stood at 118 nM.

With `CCCc1ccc(-n2nnc(-c3ccccc3NC(=O)c3ccc(C(F)(F)F)cc3)n2)cc1`, the solubility in data set [2] was greater than 10 mM; in data set [4], “Insoluble”. The “inhibition (INH)” value in data set [6] and in data set [3] was “Not Active” each time. Further, the inhibition at 1 h, 10 µM on ABCB1 (P-gp) was less than 25%.

Regarding `O=C(Nc1ccccc1-c1nnn(-c2ccc(C(F)(F)F)cc2)n1)c1ccc(C(F)(F)F)cc1`, the figures for the solubility in data set [2] and in data set [4] were greater than 10 mM and “Insoluble”, respectively. For the same compound, the “inhibition (INH)” value in data set [6] and in data set [3] was “Not Active” throughout. Further, the inhibition at 1 h, 10 µM at ABCB1 (P-gp) was less than 25%.

Consider `O=C(Nc1ccccc1-c1nnn(-c2ccc(C(F)(F)F)cc2)n1)c1ccc([N+](=O)[O-])cc1`, for which the solubility in data set [2] was greater than 10 mM; in data set [4], “Insoluble”. The “inhibition (INH)” value in data set [6] and in data set [3] was “Not Active” each time. Besides, the inhibition at 1 h, 10 µM on ABCB1 (P-gp) was less than 25%.

Consider `CCCc1ccc(-n2nnc(-c3ccccc3NC(=O)c3ccc([N+](=O)[O-])cc3)n2)cc1`, for which the solubility in data set [2] is greater than 10 mM; in data set [4] it was “Insoluble”. Besides, the “inhibition (INH)” value in data set [3] was “Not Active”. For the same compound, on BCRP (ABCG2), the Emax at 2 h was 63%. At ABCB1 (P-gp), the inhibition at 1 h, 10 µM was less than 25%. For the same compound, the IC50 in data set [1] was 184 nM.

`COc1ccc(-n2nnc(-c3ccccc3NC(=O)c3ccc(OC)c(OC)c3)n2)cc1`: the solubility in data set [2] is greater than 10 mM; in data set [4] it was “Insoluble”. In addition, the “inhibition (INH)” value in data set [3] is listed as “Not Active”. For the same compound, the Emax at 2 h on BCRP (ABCG2) was 107%. Also, the inhibition at 1 h, 10 µM at ABCB1 (P-gp) is no less than 25%. Further, the results for the IC50 in data set [1] and in data set [5] were 117 nM and 37200 nM, respectively.

Consider `COc1ccc(C(=O)Nc2ccccc2-c2nnn(-c3ccc(C(F)(F)F)cc3)n2)cc1OC`, for which the solubility was greater than 10 mM in data set [2] and “Insoluble” in data set [4]. Further, the “inhibition (INH)” value in data set [3] is “Not Active”. Moreover, the Emax at 2 h at BCRP (ABCG2) amounted to 85%. For the same compound, the inhibition at 1 h, 10 µM on ABCB1 (P-gp) is less than 25%. In addition, in data set [1], the IC50 was found to be 269 nM.

For `COc1ccc(C(=O)Nc2ccccc2-c2nnn(-c3ccccc3OC)n2)cc1`, the values for the solubility in data set [2] and in data set [4] were greater than 10 mM and “Insoluble”, respectively. Also, the “inhibition (INH)” value in data set [3] was “Not Active”. On BCRP (ABCG2), the Emax at 2 h was determined as 88%. Moreover, the inhibition at 1 h, 10 µM on ABCB1 (P-gp) was no less than 25%. Moreover, the IC50 in data set [1] is 180 nM; in data set [5] it was 7730 nM.

For `COc1ccccc1-n1nnc(-c2ccccc2NC(=O)c2ccc(C(F)(F)F)cc2)n1`, the solubility in data set [2] was greater than 10 mM; in data set [4], “Insoluble”. The “inhibition (INH)” value in data set [3] is recorded as “Not Active”. Also, the Emax at 2 h at BCRP (ABCG2) was 100%. The inhibition at 1 h, 10 µM at ABCB1 (P-gp) was no less than 25%. Moreover, the values for the concentration for half-maximal inhibition (IC50) in data set [1] and in data set [5] were 451 nM and 11000 nM, respectively.

On to `COc1ccc(-n2nnc(-c3ccccc3NC(=O)c3ccc(C(F)(F)F)cc3)n2)cc1`, for which the solubility is greater than 10 mM in data set [2] and “Insoluble” in data set [4]. Besides, in data set [3], the “inhibition (INH)” value is “Not Active”. Also, the Emax at 2 h at BCRP (ABCG2) was 93%. For the same compound, the inhibition at 1 h, 10 µM on ABCB1 (P-gp) was less than 25%. The compound also showed an IC50 in data set [1] of 106 nM.

As for `CCOc1ccc(-n2nnc(-c3ccccc3NC(=O)c3ccc(C(F)(F)F)cc3)n2)cc1`, the solubility in data set [2] is greater than 10 mM; in data set [4], “Insoluble”. Besides, the “inhibition (INH)” value in data set [6] and in data set [3] was “Not Active” throughout. The inhibition at 1 h, 10 µM on ABCB1 (P-gp) is less than 25%.

Take `COc1ccccc1-n1nnc(-c2ccccc2NC(=O)c2ccc([N+](=O)[O-])cc2)n1`: the solubility in data set [2] was greater than 10 mM; in data set [4] it was “Insoluble”. Further, the “inhibition (INH)” value in data set [3] is on record as “Not Active”. Further, on BCRP (ABCG2), the Emax at 2 h turned out to be 102%. The inhibition at 1 h, 10 µM at ABCB1 (P-gp) is less than 25%. For the same compound, the IC50 in data set [1] was determined as 261 nM.

`Cc1ccc(-n2nnc(-c3ccccc3NC(=O)c3ccc(C(F)(F)F)cc3)n2)cc1`: the figures for the solubility in data set [2] and in data set [4] were greater than 10 mM and “Insoluble”, respectively. For the same compound, the “inhibition (INH)” value in data set [3] is reported as “Not Active”. For the same compound, on BCRP (ABCG2), the Emax at 2 h turned out to be 65%. The inhibition at 1 h, 10 µM on ABCB1 (P-gp) is less than 25%. The compound also displayed a half-inhibitory concentration (IC50) in data set [1] of 137 nM.

Consider `CCOc1ccc(-n2nnc(-c3ccccc3NC(=O)c3ccc([N+](=O)[O-])cc3)n2)cc1`, for which the solubility in data set [2] was greater than 10 mM; in data set [4], “Insoluble”. Further, the “inhibition (INH)” value in data set [6] and in data set [3] was “Not Active” throughout. For the same compound, the inhibition at 1 h, 10 µM on ABCB1 (P-gp) was less than 25%.
